Measured values taken from ChEMBL document CHEMBL2202989, “New adamantane phenylalkylamines with σ-receptor binding affinity and anticancer activity, associated with putative antagonism of neuropathic pain” (J Med Chem, 2012).

Legend:
[1] = Growth inhibition of human MSC cells after 48 hrs by SRB assay; type: cell-based
Method in brief: (§1)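 Cells grown in RPMI 1640 with 5% heat-inactivated FCS, 2 mM L-glutamine and antibiotics, 37 °C, 5% CO2. Seeded at 3500–30000 cells/well and left 24 h before dosing. DMSO solutions added at 10-fold dilutions from 100 to 0.01 μM for 48 h. Cells TCA-fixed and SRB-stained, absorbance read at 540 nm; GI50 derived against the time-zero plate.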

HUVEC = assay: (§2) Growth inhibition of human HUVEC cells after 48 hrs by SRB assay; type: cell-based; conditions: huvec, 48 h; method in brief: as §1
[2] = as §2; type: cell-based; conditions: HUVEC cells; method in brief: as §1
BXPC-3 = assay: Growth inhibition of human BxPC3 cells after 48 hrs by SRB assay; type: functional; conditions: BXPC-3, 48 h; method in brief: as §1
U-251 = assay: Growth inhibition of human U251 cells after 48 hrs by SRB assay; type: functional; conditions: U-251, 48 h; for CC50: read-out: LC50 (the source's name); method in brief: as §1
OVCAR-5 = assay: Growth inhibition of human OVCAR5 cells after 48 hrs by SRB assay; type: functional; conditions: OVCAR-5, 48 h; for CC50: read-out: LC50 (the source's name); method in brief: as §1
PC-3 = assay: Growth inhibition of human PC3 cells after 48 hrs by SRB assay; type: functional; conditions: PC-3, 48 h; for CC50: read-out: LC50 (the source's name); method in brief: as §1
MCF7 = assay: Growth inhibition of human MCF7 cells after 48 hrs by SRB assay; type: functional; conditions: MCF7, 48 h; for CC50: read-out: LC50 (the source's name); method in brief: as §1
IGROV-1 = assay: Growth inhibition of human IGROV1 cells after 48 hrs by SRB assay; type: functional; conditions: IGROV-1, 48 h; for CC50: read-out: LC50 (the source's name); method in brief: as §1
MIA PaCa-2 = assay: Growth inhibition of human MIAPaCa2 cells after 48 hrs by SRB assay; type: functional; conditions: MIA PaCa-2, 48 h; for CC50: read-out: LC50 (the source's name); method in brief: as §1
NHDF = assay: (§3) Growth inhibition of human NHDF cells after 48 hrs by SRB assay; type: cell-based; conditions: nhdf, 48 h; method in brief: as §1
[3] = as §3; type: cell-based; conditions: NHDF cells; method in brief: as §1
[4] = Displacement of [3H]1,3-di-otolylguanidine from sigma 2 receptor in rat cerebral cortex membranes; type: cell membranes, Membrane
Method in brief: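 Rat cerebral cortex membranes incubated with 5 nM [3H]DTG plus 300 nM (+)-pentazocine to mask σ1 sites, together with a range of test concentrations, 2 h at 22 °C in Tris-HCl, pH 7.4. Nonspecific binding defined with 10 μM haloperidol.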

HCT-15 = assay: Growth inhibition of human HCT15 cells after 48 hrs by SRB assay; type: functional; conditions: HCT-15, 48 h; for CC50: read-out: LC50 (the source's name); method in brief: as §1
[5] = target: Sigma non-opioid intracellular receptor 1 (Homo sapiens, UniProt Q99720); assay: Displacement of [3H]-(+)-pentazocine from sigma 1 receptor in human Jurkat cell membrane; type: cell membranes
Method in brief: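 Jurkat cell membranes incubated with 8 nM [3H](+)-pentazocine and a range of test concentrations for 2 h at 22 °C in Tris-HCl buffer, pH 7.4. Nonspecific binding defined with 10 μM haloperidol. Run in triplicate.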

SK-HEP1 = assay: Growth inhibition of human SKHEP1 cells after 48 hrs by SRB assay; type: functional; conditions: SK-HEP1, 48 h; for CC50: read-out: LC50 (the source's name); method in brief: as §1
HL-60(TB) = assay: Growth inhibition of human HL-60(TB) cells after 48 hrs by SRB assay; type: functional; conditions: HL-60, 48 h; for CC50: read-out: LC50 (the source's name)
Method in brief: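 Cells kept in RPMI 1640 with 5% FCS at 37 °C, 5% CO2, and seeded 24 h before dosing. Compound given from DMSO at 10-fold dilutions, 100 to 0.01 μM, for 48 h. Cells fixed with TCA, stained with SRB, absorbance read at 540 nm. GI50 taken from a time-zero plate.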

DU-145 = assay: Growth inhibition of human DU145 cells after 48 hrs by SRB assay; type: functional; conditions: DU-145, 48 h; for CC50: read-out: LC50 (the source's name); method in brief: as §1

Chain of Sigma non-opioid intracellular receptor 1 (Q99720 whole entry): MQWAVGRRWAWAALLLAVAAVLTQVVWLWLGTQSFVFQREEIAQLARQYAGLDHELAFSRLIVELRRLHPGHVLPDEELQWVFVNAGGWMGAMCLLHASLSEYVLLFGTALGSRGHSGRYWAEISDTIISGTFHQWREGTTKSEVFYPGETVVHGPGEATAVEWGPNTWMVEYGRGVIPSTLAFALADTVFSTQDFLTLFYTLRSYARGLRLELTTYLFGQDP

SMILES | TGI [1] | LC50 (HUVEC) | TGI (HUVEC) | GI50 at 48 h [2] | GI50 (BXPC-3) | LC50 (BXPC-3) | TGI (BXPC-3) | GI50 (U-251) | TGI (U-251) | CC50 (U-251) | GI50 (OVCAR-5) | TGI (OVCAR-5) | CC50 (OVCAR-5) | GI50 (PC-3) | TGI (PC-3) | CC50 (PC-3) | GI50 (MCF7) | TGI (MCF7) | CC50 (MCF7) | GI50 (MIA PaCa-2) | other results
CN1CCN(CCc2ccc(C(c3ccccc3)C34CC5CC(CC(C5)C3)C4)cc2)CC1 (centres undefined) | 6.39 µM | 9.6 µM | 6.46 µM | 3.32 µM | 5.76 µM | 0.1 µM | 19.9 µM | 3.37 µM | 6.09 µM | 0.00881 µM | 17.4 µM | 29.3 µM | 0.0624 µM | 4.57 µM | 9 µM | 0.0135 µM | 2.77 µM | 5.7 µM | 0.0086 µM | 7.5 µM | GI50 (IGROV-1): 4.29 µM; TGI (IGROV-1): 8.93 µM; CC50 (IGROV-1): 0.0136 µM; TGI (MIA PaCa-2): 36 µM; CC50 (MIA PaCa-2): 0.0762 µM; LC50 (NHDF): 100 µM; TGI (NHDF): 8.07 µM; GI50 at 48 h [3]: 4.18 µM; IC50 [4]: 0.0801 µM; GI50 (HCT-15): 4.64 µM; TGI (HCT-15): 8.26 µM; CC50 (HCT-15): 0.1 µM; IC50 [5]: 0.0029 µM; GI50 (SK-HEP1): 3.69 µM; TGI (SK-HEP1): 6.36 µM; CC50 (SK-HEP1): 0.00902 µM
c1ccc(C(c2ccc(CN3CCCCC3)cc2)C23CC4CC(CC(C4)C2)C3)cc1 (centres undefined) | 20.1 µM | 72.47 µM | 21.7 µM | 5.11 µM | 15.8 µM | 0.0874 µM | 51.6 µM | 8.6 µM | 40.2 µM | 0.0758 µM | 31.1 µM | 60.8 µM | 0.0915 µM | 6.07 µM | 26.2 µM | 0.0813 µM | 8.89 µM | 43 µM | 0.0806 µM | 7.98 µM | GI50 (HL-60(TB)): 0.00591 µM; TGI (HL-60(TB)): 0.0729 µM; CC50 (HL-60(TB)): 0.1 µM; TGI (MIA PaCa-2): 43.2 µM; CC50 (MIA PaCa-2): 0.0813 µM; LC50 (NHDF): 81.19 µM; TGI (NHDF): 52.5 µM; GI50 at 48 h [3]: 23.7 µM; GI50 (DU-145): 8.98 µM; TGI (DU-145): 47.3 µM; CC50 (DU-145): 0.089 µM; GI50 (HCT-15): 8.8 µM; TGI (HCT-15): 79 µM; CC50 (HCT-15): 0.1 µM; GI50 (SK-HEP1): 7.46 µM; TGI (SK-HEP1): 38.4 µM; CC50 (SK-HEP1): 0.0822 µM
CCN1CCN(CCc2ccc(C(c3ccccc3)C34CC5CC(CC(C5)C3)C4)cc2)CC1 (centres undefined) | 2.93 µM | 9.62 µM | 7.36 µM | 5.1 µM | 8.35 µM | 0.0898 µM | 45.2 µM | 3.54 µM | 6.19 µM | 0.00847 µM | 28.1 µM | 53.8 µM | 0.0685 µM | 4.83 µM | 9.53 µM | 0.0867 µM | 3.9 µM | 8.5 µM | 0.0971 µM | 20.9 µM | GI50 (IGROV-1): 4.49 µM; TGI (IGROV-1): 9.83 µM; CC50 (IGROV-1): 0.0968 µM; TGI (MIA PaCa-2): 49.2 µM; CC50 (MIA PaCa-2): 0.0775 µM; LC50 (NHDF): 100 µM; TGI (NHDF): 83.6 µM; GI50 at 48 h [3]: 7.31 µM; GI50 (HCT-15): 5.64 µM; TGI (HCT-15): 17.2 µM; CC50 (HCT-15): 0.1 µM; GI50 (SK-HEP1): 4.14 µM; TGI (SK-HEP1): 7.66 µM; CC50 (SK-HEP1): 0.1 µM
CCN1CCN(Cc2ccc(C(c3ccccc3)C34CC5CC(CC(C5)C3)C4)cc2)CC1 (centres undefined) | 4.61 µM | 9.54 µM | 5.34 µM | 1.14 µM | 4.33 µM | 0.00935 µM | 6.84 µM | 4.33 µM | 7.8 µM | 0.0685 µM | 18.1 µM | 43.8 µM | 0.07 µM | 7 µM | 7.9 µM | 0.0624 µM | 2.26 µM | 5.92 µM | 0.00958 µM | 8.24 µM | GI50 (HL-60(TB)): 0.00433 µM; TGI (HL-60(TB)): 0.00775 µM; CC50 (HL-60(TB)): 0.1 µM; TGI (MIA PaCa-2): 43.7 µM; CC50 (MIA PaCa-2): 0.0886 µM; LC50 (NHDF): 100 µM; TGI (NHDF): 66.8 µM; GI50 at 48 h [3]: 6.59 µM; GI50 (DU-145): 5.73 µM; TGI (DU-145): 46.1 µM; CC50 (DU-145): 0.1 µM; GI50 (HCT-15): 3.36 µM; TGI (HCT-15): 6.36 µM; CC50 (HCT-15): 0.0094 µM; GI50 (SK-HEP1): 5.9 µM; TGI (SK-HEP1): 24.3 µM; CC50 (SK-HEP1): 0.0902 µM
